# Screening data from PubChem BioAssay.
# Hits are enriched below; roughly 1.8% of the tested compounds scored in any of these assays.
# M5 antag: blocks acetylcholine activation of human M5 receptor; P08912; CHO-hM5 cells, Fluo-8 calcium fluorescence, ACh EC80; inhibition, % at 3 µM; actives 0.59% (n = 360,000);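 active = inhibition above a per-plate cutoff, the mean of that plate's test compounds plus 3 SD, cut at about 27% in these data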;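 note: 0% = acetylcholine EC80 with DMSO and 100% = DMSO without agonist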
# Target sequence (P08912 whole entry, looked up): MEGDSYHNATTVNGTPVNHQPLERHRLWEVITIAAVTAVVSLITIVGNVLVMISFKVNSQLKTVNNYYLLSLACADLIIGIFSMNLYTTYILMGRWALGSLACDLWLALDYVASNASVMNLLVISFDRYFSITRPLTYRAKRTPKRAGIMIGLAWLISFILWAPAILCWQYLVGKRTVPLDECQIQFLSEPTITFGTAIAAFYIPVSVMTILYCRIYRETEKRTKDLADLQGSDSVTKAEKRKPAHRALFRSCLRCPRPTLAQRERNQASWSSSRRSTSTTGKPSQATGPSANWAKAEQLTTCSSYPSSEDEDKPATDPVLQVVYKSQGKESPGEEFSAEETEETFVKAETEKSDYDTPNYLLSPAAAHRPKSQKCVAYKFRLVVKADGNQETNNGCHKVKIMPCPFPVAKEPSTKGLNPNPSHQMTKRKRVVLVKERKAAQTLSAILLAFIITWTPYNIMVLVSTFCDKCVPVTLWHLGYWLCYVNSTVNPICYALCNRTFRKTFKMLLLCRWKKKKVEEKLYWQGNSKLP
# CHRM4 agonist: agonists of human muscarinic M4 receptor (CHRM4). P08173. CHO-K1 hM4/Gqi5, Fluo-8 calcium fluorescence; vehicle 0%, full acetylcholine response 100%. activation, % at 3 µM. actives 0.14% (n = 360,000). AID 624127;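 active = activation above the run mean over all test wells plus 3 SD, cut at about 32% in these data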;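 note: peak over basal fluorescence ratio per well then scaled between controls; 0% = DMSO wells and 100% = acetylcholine at EC100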
# CHRM5 PAM: potentiates acetylcholine response at human M5 receptor; P08912; CHO-K1 hM5, Fluo-8 calcium, ACh EC20 PAM; 0% = ACh EC20, 100% = ACh EC100; activation, % at 3 µM; actives 0.3% (n = 360,000);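 active = activation above the run cutoff, the mean activation of all test compounds plus 3 SD, cut at about 18% in these data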
#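 system = human M5 receptor in CHO-K1 cells | compound = one concentration, 3 µM final (nominal) | schedule = Post-acetylcholine fluorescence recording 140 s | signal = Fluo-8 calcium dye fluorescence, kinetic read | benchmarks = low control EC20 acetylcholine (0%), high control EC100 acetylcholine (100%) | repeats = singlicate, one well per test compound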
# M4 antag: antagonists of human muscarinic M4 receptor (CHRM4) | CHO-hM4 cells, ACh EC80, Fluo-8 calcium fluorescence | inhibition, % at 3 µM | actives 0.73% (n = 360,000) | AID 624125;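 active = inhibition above its plate's cutoff, the mean inhibition of sample wells plus 3 SD, cut at about 27% in these data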;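 note: 0% = acetylcholine EC80 with DMSO and 100% = DMSO without agonist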
# CHRM5 agonist: CHRM5 agonism in calcium assay. AID 624037. actives 0.19% (n = 360,000). P08912. CHO-K1 hM5 cells, Fluo-8 calcium fluorescence; 0% DMSO wells, 100% maximal acetylcholine response. activation, % at 3 µM;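 active = activation above the run's mean over test compounds plus 3 SD, cut at about 23% in these data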;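 note: signal is peak over basal fluorescence ratio across the kinetic read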
# M4 PAM: positive allosteric modulators of human muscarinic M4 receptor. AID 624126. CHO-K1 hM4/Gqi5, Fluo-8 calcium fluorescence, ACh EC20; 0% = ACh EC20, 100% = maximal ACh. actives 0.4% (n = 360,000). P08173. activation, % at 3 µM;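 active = activation above its plate's cutoff, the mean activation of sample wells plus 3 SD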
# The depositor's hits bear a star.
SMILES,M5 antag,CHRM4 agonist,CHRM5 PAM,M4 antag,CHRM5 agonist,M4 PAM
O=C(CN1CCCCC1)N1c2ccccc2Oc2ccccc21,22.6,1.1,-22.3,37.3*,-7.7,-19.8
O=S(=O)(Nc1ccccc1N1CCOCC1)c1c(F)cc(F)cc1Br,8.1,1.0,6.8,-0.8,-3.8,9.8
Cc1ccc(S(=O)(=O)N2CCC(C(=O)NCCCN3CCCC3=O)CC2)cc1C,-11.0,-0.2,1.9,-9.5,-3.8,22.5*
COc1ccc(C(=O)/C=C/C(=O)N(CC(=O)NC2CCCCC2)Cc2cccs2)c(O)c1,18.9,15.6,-3.6,34.5*,10.5,-17.8
COc1ccc(S(=O)(=O)N(CC(=O)NCCC(C)C)c2ccccc2)cc1OC,-7.8,2.9,12.2,-18.4,-2.9,25.2*
COc1cc(C(=O)Nc2cccc(C(C)=O)c2)cc(OC)c1OC,5.4,4.9,-0.4,-1.2,3.0,-2.2
COc1ccc(NC(=O)C(=O)NCCCO)cc1Cl,4.4,4.9,-4.4,-4.7,0.7,5.2
O=C(COc1ccccc1)Nc1cccc(-c2nn[nH]n2)c1,-4.0,0.9,1.7,-6.2,-2.4,5.5
CCN(CC)CCN(C(=O)c1ccc2c(c1)OCCO2)c1nc2cc(C)cc(C)c2s1,1.4,2.7,-1.5,-11.7,-7.8,17.7*
CCC(C)N1CCC(Oc2ccc(C(=O)NCc3ccccn3)cc2)CC1 (stereo unspecified),9.0,1.9,5.3,8.2,-2.5,-3.3
CSc1nc(N)nc2c1ncn2CC(=O)N1CCN(Cc2c(C)cc(C)cc2C)CC1,31.9*,13.4,-15.2,7.2,2.6,-7.0
O=C(O)C1CCCCC1C(=O)NCc1ccccc1 (stereo unspecified),3.6,-0.2,-4.2,1.6,-0.1,-3.4
O=C(/C=C/c1cccc(F)c1)Nc1ccc(S(=O)(=O)N2CCOCC2)cc1,12.0,2.9,18.8*,-15.1,-3.9,11.2
Cc1cccc(C=Nc2ccc3c4c(cccc24)CC3)c1O,24.0,22.6,-8.9,25.9,33.8*,-12.0
Cc1cc(C)cc(N(CCC(=O)O)S(=O)(=O)c2ccc(Cl)cc2)c1,-10.3,-1.3,7.3,36.2*,0.6,-2.6
CCCCN(C)CCCNC(=O)c1cn(C)c2ccc(S(=O)(=O)N(C)C3CCCCC3)cc2c1=O,-10.1,1.0,5.5,13.3,-7.1,-9.6
CCOC(=O)C1(Cc2ccc(OC)cc2)CCN(C(=O)c2cc(C)nn2C)CC1,11.4,5.8,-6.8,6.8,0.4,-0.4
CCC(C)(C)C(=O)Nc1ncc(S(=O)(=O)c2ccc([N+](=O)[O-])cc2)s1,9.2,12.2,-9.2,5.2,15.8,-5.5
COc1ccc(-c2nn(-c3ccccc3)cc2C(=O)NC(=S)NNC(=O)c2ccncc2)cc1,8.6,33.4*,-9.4,8.1,12.6,-12.4
CCC(CC)c1nnc(NC(=O)CCc2ccc(OC)cc2)s1,2.0,1.1,5.0,-12.8,8.0,1.5
CCOC(=O)C(CC1=CS(=O)(=O)c2ccc(Cl)cc21)(NC(C)=O)C(=O)OCC,3.3,5.1,-0.4,1.2,1.6,0.8
Cc1c(Br)c([N+](=O)[O-])nn1CC(=O)N1CCc2ccccc2C1,-7.8,0.1,5.7,-5.6,-2.4,-4.6
Cc1nc(-c2cc(-c3ccc(Cl)cc3)no2)cs1,2.2,0.7,3.7,0.2,-0.2,1.4
N#CC1=C(N)Oc2cc(O)ccc2C1c1ccc(Br)s1 (stereo unspecified),9.3,13.7,-21.1,-10.0,29.4*,0.1
Cc1ccc(CC2SC(N)=NC2=O)cc1 (stereo unspecified),1.8,1.2,11.6,-11.6,2.2,19.8*
